Measurements reported in the EternaBench riboswitch data.

Tested on: MS2 coat protein
Test: apparent Kd, MS2 coat protein; higher = weaker binding; RNA-MaP array
How it was run: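 Apparent Kd was taken as the median of binding curves fitted cluster by cluster. The designed RNAs were made by transcription of sequenced DNA templates on an Illumina sequencing chip and exposed to fluorescently labeled MS2 coat protein (1.5 nM to 3 μM) at room temperature, with or without input ligand, for 0.8–1.5 h at the lowest and 10–20 min at the highest concentrations. Any design measured on fewer than 10 clusters was left out.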

[1] = designed as: ON switch for flavin mononucleotide, no ligand
[2] = ligand present: flavin mononucleotide, designed as: ON switch for flavin mononucleotide
[3] = designed as: OFF switch for theophylline, no ligand
[4] = ligand present: theophylline, designed as: OFF switch for theophylline
[5] = designed as: OFF switch for flavin mononucleotide, no ligand
[6] = ligand present: flavin mononucleotide, designed as: OFF switch for flavin mononucleotide

Sequence: UAGACAAAACAGAAGGAAUGAAGUAGAACAACAAUAGGAUAUGUAUAAAAGUAUACAUGAGGAUCACCCAUGUUACCAACAUGA
- apparent Kd [1]: 11.3 nM
- apparent Kd [2]: 9.34 nM

Sequence: CACGCGGAGUUAGGAUAUAACGAUUGUCAGCCGUUAGAAGGAACCCAUCGCAAAUCUACGUCUAACAUGAGGAUCACCCAUGUU
- apparent Kd [1]: 6.85 nM
- apparent Kd [2]: 5.7 nM

Sequence: UCAAGUGAACCAUGGAAACAUUCAAUAGAUACCAGCAUUAAAACCUGCCCUUGGCAGCUAUGAACAUGAGGAUCACCCAUGUGAA
- apparent Kd [3]: 18.5 nM
- apparent Kd [4]: 71.4 nM

Sequence: GACAACCACAUGAGGAUCACCCAUGUUUACAUACACAAGGGAAGAAGGGAACCUAAAGGAUCAAAUCAGGAUAUUCGUAUUGUA
- apparent Kd [1]: 27 nM
- apparent Kd [2]: 19.5 nM

Sequence: AGCCGUUGGGAUAGACAUGAGGAUCACCCAUGUAAAAGCGAAGAGGAUAUCAGAAUUAAGACAACAGAGAAGGCAUAAAUACAA
- apparent Kd [1]: 38.1 nM
- apparent Kd [2]: 28.3 nM

Sequence: CAUCGGGCGGUAAAUGGCGGGUACGGUGAUACCAGUUUUUGAUUUAACCCUUGGCAGCACUAUACAUGAGGAUCACCCAUGUAAU
- apparent Kd [3]: 17.9 nM
- apparent Kd [4]: 30 nM

Sequence: AAACAGAGCAGAGGAUAUAUGAUAUGCCGAACAUGAGGAUCACCCAUGUCUUCGCGUAGCGCCCCAUAGAAGGCUGAUAGCAAC
- apparent Kd [1]: 16.6 nM
- apparent Kd [2]: 14 nM

Sequence: CUGUUACAUGAGGAUCACCCAUGUGAGCGGUUGCUAGGAUAUCGCCAUUGGUGGUUCGGACGAGAAGGAGCUAAAA
- apparent Kd [1]: 150 nM
- apparent Kd [2]: 67.2 nM

Sequence: GAAUGUUGGAAGAAGGCACGCCCUGCAUGGCGGUGAGGAUAUUCCGUACUUGGAGUGGAAACAUGAGGAUCACCCAUGUAAGUA
- apparent Kd [5]: 36.8 nM
- apparent Kd [6]: 37 nM

Sequence: AUUCGCCGAGGAUAUAAGUCGUUUGACAUGAGGAUCACCCAUGUUGUCAGUGGAAAUCGUUUAGAAGGCGGCCUCC
- apparent Kd [5]: 18.9 nM
- apparent Kd [6]: 13.4 nM

Sequence: GCUCUAAGGGAGAAGGUCAUGUCGCAUCUUAGCGUUCACAUGAGGAUCACCCAUGUUAACUGUGUGAAGGAUAUCCUAGGCUGU
- apparent Kd [1]: 358 nM
- apparent Kd [2]: 125 nM

Sequence: UUACCAGCAGGAUAUUCAUCUGUUAACAUGAGGAUCACCCAUGUCUCGUGAUCGAACUAGGAAGAAGGGCUUAUAC
- apparent Kd [5]: 74.4 nM
- apparent Kd [6]: 77.3 nM

Sequence: GAAAACGAUCCCAAUACAUGAGGAUCACCCAUGUGGUGCAGUCAGGAUAUCACUACACCAAAACUUGAGAAGGGACACAUCGCC
- apparent Kd [5]: 347 nM
- apparent Kd [6]: 318 nM

Sequence: CAACGGUUAGAGAAGGCAUAGUAAAGAAUUCAAUGAGGAUAUCUAAAGAAAUGUAUAGGUCUUUUACAUGAGGAUCACCCAUGU
- apparent Kd [5]: 17.6 nM
- apparent Kd [6]: 9.47 nM

Sequence: AAAGCAGUAGGAUAUACAGUCAUCCGACAGAUAGCGUAAAGACAUGAGGAUCACCCAUGUAGAAGGACUGUAAA
- apparent Kd [5]: 6.35 nM
- apparent Kd [6]: 6.28 nM

Sequence: ACUCCCGCAGAAGGAUAUCCUGACUGAACGAUCGACAUGAGGAUCACCCAUGUGUCUCCGUCGAGGGAGAAGGUCUGCUGUGAC
- apparent Kd [1]: 18.7 nM
- apparent Kd [2]: 7.98 nM

Sequence: GUGCCAAAAGAGGAUAUAUUGACGAUGAUUCGCAUAGAAGGCUUUACAUGAGGAUCACCCAUGUGGGAGUGAUC
- apparent Kd [5]: 614 nM
- apparent Kd [6]: 184 nM

Sequence: UCCUCGCACGAGAAGGCAAGCCGAGAAACACCUUGAGGAUAUCGUCGACAGACCACCGGGACAUGAGGAUCACCCAUGUGGGCC
- apparent Kd [5]: 75.2 nM
- apparent Kd [6]: 49 nM

Sequence: AUGUGAGGACAUGAGGAUCACCCAUGUCGGGAACCUCUCGCAGAGGAUAUUCGAGAAGCAACGUUGAAGAAGGCUGGCGAAACC
- apparent Kd [5]: 18.1 nM
- apparent Kd [6]: 13.7 nM

Sequence: ACAACAAAACAGAAGGCCUUAAAUUACAUGAGGAUCACCCAUGUUACACUAUACAAACAGAACAAGGAGGAUAUGUAAGACUGA
- apparent Kd [1]: 19.9 nM
- apparent Kd [2]: 8.65 nM
